Measurements as given in article PMC3846175 (Bioorganic & medicinal chemistry, 2013).
Where “and” joins values, the source holds several entries; their conditions need not be identical. Identical values can stand only once. Counter-ions that a name gives are not always drawn. Like-named read-outs stand apart in the source and are kept apart here.

Legend:
T. b. r. STIB900 [1] = conditions: mouse, ref [10], [14], [16], [23], cited from earlier work
T. b. brucei GVR35 [2] = conditions: mouse; po 100 mg/kg for 5 days; ref [5]; cited from earlier work
[3] = system: Trypanosoma brucei rhodesiense STIB900; conditions: read-out: T. b. r. IC50; strain STIB900; comparator data; ref [10], [16]; cited from earlier work
Plasmodium falciparum K1 [4] = conditions: read-out: P. f. IC50; strain K1; comparator data; ref [10], [16]; cited from earlier work
T. b. r. STIB900 [5] = test: T. b. r. STIB900 acute mouse model; type: in vivo, Trypanosoma brucei rhodesiense
poly(dA-dT)2 = test: Thermal melting; type: binding
T. b. brucei GVR35 [6] = test: T. b. brucei GVR35 CNS mouse model; type: in vivo, Trypanosoma brucei brucei
How it was run: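 Second-stage (CNS) infection model in mice with T. b. brucei GVR35. The test compound was given orally at 100 mg/kg for 5 days, and a 10-day course was also run. The comparator was diminazene, given as a single 40 mg/kg intraperitoneal dose. Survival was the endpoint. Protocols were approved by the Canton Basel-Stadt veterinary authorities.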

Plasmodium falciparum K1 [7] = test: In vitro assay with P. f. K1 strain; type: cell-based; conditions: IC50 ratio
[8] = po 100 mg/kg for 5 days, 100 mg/kg

For N=C(N)c1ccc(-c2ccc(-c3ccc(C(=N)N)cc3)o2)cc1 [2a, furamidine], the “Cures (mice that survive and are parasite free for 60 days)” value (T. b. r. STIB900 [1]; ip 5 mg/kg daily for 4 days) is listed as 1/4, the “Survival (average days of survival)” value (T. b. r. STIB900 [1]; ip 5 mg/kg daily for 4 days) is listed as over 46 days and the “Cures (mice that survive and are parasite free for 60 days)” value (T. b. r. STIB900 [1]; ip 20 mg/kg daily for 4 days) is listed as 3/4. The “Survival (average days of survival)” value (T. b. r. STIB900 [1]; ip 20 mg/kg daily for 4 days) was over 57.75 days.
In the case of N=C(NO)c1ccc(-c2ccc(-c3ccc(/C(N)=N\O)cc3)o2)cc1 [2b], the “Cures (mice that survive and are parasite free for 60 days)” value (T. b. r. STIB900 [1]; po 100 mg/kg daily for 4 days, 100 mg/kg) is given as “no cure and 0/4”.
For CONC(=N)c1ccc(-c2ccc(-c3ccc(C(=N)NOC)cc3)o2)cc1 [2c, pafuramidine], the “Cures (mice that survive and are parasite free for 60 days)” value (T. b. r. STIB900 [1]; po 10 mg/kg daily for 4 days) is listed as 4/4, the “Survival (average days of survival)” value (T. b. r. STIB900 [1]; po 10 mg/kg daily for 4 days) is listed as over 60 days and the “Cures (mice that survive and are parasite free for 60 days)” value (T. b. r. STIB900 [1]; po 25 mg/kg daily for 4 days) is listed as 4/4. For the same compound, the “Survival (average days of survival)” value (T. b. r. STIB900 [1]; po 25 mg/kg daily for 4 days) was over 60 days, the “MSD (mean survival days)” value (T. b. brucei GVR35 [2]) was over 167.8 days and the “No. of mice cured (survival >180 days without parasitemia relapse)” value (T. b. brucei GVR35 [2]) was 3/5.
For N=C(N)c1ccc(-c2ccc(-c3ccc(C(=N)N)cn3)o2)cc1 [3a], the IC50 [3] is given as 6.5 nM, the IC50 (Plasmodium falciparum K1 [4]) is given as 6.5 nM and the “Cures (mice that survive and are parasite free for 60 days)” value (T. b. r. STIB900 [1]; ip 5 mg/kg daily for 4 days) is given as 3/4. The “Survival (average days of survival)” value (T. b. r. STIB900 [1]; ip 5 mg/kg daily for 4 days) was over 54.5 days, the “Cures (mice that survive and are parasite free for 60 days)” value (T. b. r. STIB900 [1]; ip 20 mg/kg daily for 4 days) was 4/4 and the “Survival (average days of survival)” value (T. b. r. STIB900 [1]; ip 20 mg/kg daily for 4 days) was over 60 days.
In the case of CO/N=C(\N)c1ccc(-c2ccc(-c3ccc(/C(N)=N/OC)cn3)o2)cc1 [3c], the “Cures (mice that survive and are parasite free for 60 days)” value (T. b. r. STIB900 [1]; po 25 mg/kg daily for 4 days) is listed as 4/4, the “Survival (average days of survival)” value (T. b. r. STIB900 [1]; po 25 mg/kg daily for 4 days) is listed as over 60 days and the “MSD (mean survival days)” value (T. b. brucei GVR35 [2]) is listed as over 180 days. The “No. of mice cured (survival >180 days without parasitemia relapse)” value (T. b. brucei GVR35 [2]) was 5/5.
In the case of N=C(N)c1ccc(-c2ccc(-c3ccc(C(=N)N)cn3)o2)nc1 [4a], the IC50 [3] is listed as 21 nM, the IC50 (Plasmodium falciparum K1 [4]) is listed as 83 nM and the “Cures (mice that survive and are parasite free for 60 days)” value (T. b. r. STIB900 [1]; ip 5 mg/kg daily for 4 days) is listed as 3/4. The “Survival (average days of survival)” value (T. b. r. STIB900 [1]; ip 5 mg/kg daily for 4 days) was over 49.5 days, the “Cures (mice that survive and are parasite free for 60 days)” value (T. b. r. STIB900 [1]; ip 20 mg/kg daily for 4 days) was 4/4 and the “Survival (average days of survival)” value (T. b. r. STIB900 [1]; ip 20 mg/kg daily for 4 days) was over 60 days.
For CO/N=C(\N)c1ccc(-c2ccc(-c3ccc(/C(N)=N/OC)cn3)o2)nc1 [4c], the “Cures (mice that survive and are parasite free for 60 days)” value (T. b. r. STIB900 [1]; po 25 mg/kg daily for 4 days) is given as 2/4, the “Survival (average days of survival)” value (T. b. r. STIB900 [1]; po 25 mg/kg daily for 4 days) is given as over 42 days and the “MSD (mean survival days)” value (T. b. brucei GVR35 [2]) is given as over 180 days. The “No. of mice cured (survival >180 days without parasitemia relapse)” value (T. b. brucei GVR35 [2]) was 5/5.
For N=C(N)c1ccc(-c2cncc(-c3ccc(C(=N)N)cc3F)n2)c(F)c1 [15b, 2,6-Di-(4′-amidino-2′-fluorophenyl)pyrazine hydrochloride], the “Cures (mice that survive and are parasite free for 60 days)” value (T. b. r. STIB900 [5]; ip 5 mg/kg daily for 4 days) was “no cures”.
For N=C(N)c1ccc(-c2cncc(-c3ccc(C(=N)N)cn3)n2)cc1 [19a, 2-(4′-amidinophenyl)-6-(5′-amidinopyridin-2′-yl)pyrazine hydrochloride], the “Decrease in ΔTm value relative to parent compound 10” value (poly(dA-dT)2) was 2 °C.
With N=C(N)c1ccc(-c2cncc(-c3ccc(C(=N)N)cn3)n2)nc1 [23a, 2,6-Di-(5′-amidinopyridin-2′-yl)pyrazine hydrochloride] the “Decrease in ΔTm value relative to parent compound 10” value (poly(dA-dT)2) was 3.9 °C.
With N=C(N)c1ccc(-c2cncc(-c3ccc(C(=N)N)nc3)n2)cn1 [23b, 2,6-Di-(2′-amidinopyridin-5′-yl)pyrazine hydrochloride] the “Decrease in ΔTm value relative to parent compound 10” value (poly(dA-dT)2) was 3.0 °C.
With N/C(=N\O)c1ccc(-c2cncc(-c3ccc(/C(N)=N\O)nc3)n2)cn1 [24b, 2,6-Di-(2′-N-hydroxyamidinopyridin-5′-yl)pyrazine hydrochloride] the “Cures (mice that survive and are parasite free for 60 days)” value (T. b. r. STIB900 [5]; po 25 mg/kg daily for 4 days) was “cures of all mice”, the “MSD (mean survival days)” value (T. b. brucei GVR35 [6]; po 100 mg/kg for 5 days) was 67.2 days and the “No. of mice cured (survival >180 days without parasitemia relapse)” value (T. b. brucei GVR35 [6]; [8]) was “not curative and 0/5”.
In the case of CO/N=C(\N)c1ccc(-c2cncc(-c3ccc(/C(N)=N\OC)cn3)n2)nc1 [25a, 2,6-Di-(5′-N-methoxyamidinopyridin-2′-yl)pyrazine hydrochloride], the “MSD (mean survival days)” value (T. b. brucei GVR35 [6]; po 100 mg/kg for 5 days) is reported as 95.2 days and the “No. of mice cured (survival >180 days without parasitemia relapse)” value (T. b. brucei GVR35 [6]; [8]) is reported as “not curative and 0/5”.
For N=C(N)c1ccc(-c2cnc(-c3ccc(C(=N)N)cc3)cn2)cc1 [compound 6], the IC50 [3] is given as 18 nM, the IC50 (Plasmodium falciparum K1 [4]) is given as 0.4 nM and the “Cures (mice that survive and are parasite free for 60 days)” value (T. b. r. STIB900 [1]; ip 5 mg/kg daily for 4 days, 5 mg/kg) is given as “no cure and 0/4”.
With N=C(N)c1ccc(-c2cncc(-c3ccc(C(=N)N)cc3)n2)cc1 [compound 10, 2,6-Di-(4′-amidinophenyl)pyrazine hydrochloride] the “Fold less potent than 6 against P. f.” value (Plasmodium falciparum K1 [7]) was 25 fold.
For N/C(=N\O)c1ccc(-c2cncc(-c3ccc(/C(N)=N/O)cc3)n2)cc1 [compound 11, 2,6-Di-(4′-N-hydroxyamidinophenyl)pyrazine hydrochloride], the “Cures (mice that survive and are parasite free for 60 days)” value (T. b. r. STIB900 [5]; po 25 mg/kg daily for 4 days) was “cures of all mice” and the “No. of mice cured (survival >180 days without parasitemia relapse)” value (T. b. brucei GVR35 [6]; [8]) was “no cures and 0/5”.
For CO/N=C(\N)c1ccc(-c2cncc(-c3ccc(/C(N)=N\OC)cc3)n2)cc1 [compound 12, 2,6-Di-(4′-N-methoxyamidinophenyl)pyrazine hydrochloride], the “No. of mice cured (survival >180 days without parasitemia relapse)” value (T. b. brucei GVR35 [6]; po 100 mg/kg for 5 days) was 2/5 and the “No. of mice cured (survival >180 days without parasitemia relapse)” value (T. b. brucei GVR35 [6]; po 100 mg/kg for 10 days) was 3/4.
